Laboratory results published in article PMC5621377 (Clinical cancer research : an official journal of the …, 2016).

Tested on: patients with Rb+ advanced solid tumors or lymphomas
Experiment: Safety assessments, adverse events
Type: in vivo, human
Method in brief: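 Oral test compound given daily 3-weeks-on/1-week-off in 28-day cycles, with doses escalated by a Bayesian logistic regression model with overdose control. Safety assessments, including ECGs, were done at baseline and at regular intervals. AEs were graded by CTCAE v4.0 and classed as suspected related to treatment. All patients dosed at least once were included; summaries were descriptive per dose level.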

[1] = 400 mg 3-weeks-on/1-week-off, n = 5
[2] = 600 mg 3-weeks-on/1-week-off, n = 67
[3] = 600 mg continuous dosing, n = 7
[4] = 750 mg 3-weeks-on/1-week-off, n = 14

CN(C)C(=O)c1cc2cnc(Nc3ccc(N4CCNCC4)cn3)nc2n1C1CCCC1 [ribociclib]
Nausea, Grade All, AE suspected related to study treatment [1]: 1 (20) n (%)
Neutropenia, Grade 3/4, AE suspected related to study treatment [1]: 1 (20) n (%)
Neutropenia, Grade All, AE suspected related to study treatment [1]: 2 (40) n (%)
Thrombocytopenia, Grade 3/4, AE suspected related to study treatment [1]: 0 n (%)
Thrombocytopenia, Grade All, AE suspected related to study treatment [1]: 1 (20) n (%)
Vomiting, Grade 3/4, AE suspected related to study treatment [1]: 0 n (%)
Vomiting, Grade All, AE suspected related to study treatment [1]: 2 (40) n (%)
Anemia, Grade 3/4, AE suspected related to study treatment [2]: 2 (3) n (%)
Anemia, Grade All, AE suspected related to study treatment [2]: 19 (28) n (%)
Appetite decreased, Grade 3/4, AE suspected related to study treatment [2]: 0 n (%)
Appetite decreased, Grade All, AE suspected related to study treatment [2]: 5 (7) n (%)
Blood creatinine increased, Grade 3/4, AE suspected related to study treatment [2]: 0 n (%)
Blood creatinine increased, Grade All, AE suspected related to study treatment [2]: 4 (6) n (%)
Diarrhea, Grade 3/4, AE suspected related to study treatment [2]: 2 (3) n (%)
Diarrhea, Grade All, AE suspected related to study treatment [2]: 18 (27) n (%)
Fatigue, Grade 3/4, AE suspected related to study treatment [2]: 2 (3) n (%)
Fatigue, Grade All, AE suspected related to study treatment [2]: 22 (33) n (%)
Leukopenia, Grade 3/4, AE suspected related to study treatment [2]: 13 (19) n (%)
Leukopenia, Grade All, AE suspected related to study treatment [2]: 31 (46) n (%)
Lymphopenia, Grade 3/4, AE suspected related to study treatment [2]: 12 (18) n (%)
Lymphopenia, Grade All, AE suspected related to study treatment [2]: 15 (22) n (%)
Nausea, Grade 3/4, AE suspected related to study treatment [2]: 1 (1) n (%)
Nausea, Grade All, AE suspected related to study treatment [2]: 30 (45) n (%)
Neutropenia, Grade 3/4, AE suspected related to study treatment [2]: 19 (28) n (%)
Neutropenia, Grade All, AE suspected related to study treatment [2]: 31 (46) n (%)
Thrombocytopenia, Grade 3/4, AE suspected related to study treatment [2]: 6 (9) n (%)
Thrombocytopenia, Grade All, AE suspected related to study treatment [2]: 23 (34) n (%)
Vomiting, Grade 3/4, AE suspected related to study treatment [2]: 0 n (%)
Vomiting, Grade All, AE suspected related to study treatment [2]: 17 (25) n (%)
Anemia, Grade 3/4, AE suspected related to study treatment [3]: 0 n (%)
Anemia, Grade All, AE suspected related to study treatment [3]: 2 (29) n (%)
Appetite decreased, Grade 3/4, AE suspected related to study treatment [3]: 0 n (%)
Appetite decreased, Grade All, AE suspected related to study treatment [3]: 0 n (%)
Blood creatinine increased, Grade 3/4, AE suspected related to study treatment [3]: 0 n (%)
Blood creatinine increased, Grade All, AE suspected related to study treatment [3]: 1 (14) n (%)
Diarrhea, Grade 3/4, AE suspected related to study treatment [3]: 0 n (%)
Diarrhea, Grade All, AE suspected related to study treatment [3]: 0 n (%)
Fatigue, Grade 3/4, AE suspected related to study treatment [3]: 1 (14) n (%)
Fatigue, Grade All, AE suspected related to study treatment [3]: 5 (71) n (%)
Leukopenia, Grade 3/4, AE suspected related to study treatment [3]: 5 (71) n (%)
Leukopenia, Grade All, AE suspected related to study treatment [3]: 6 (86) n (%)
Lymphopenia, Grade 3/4, AE suspected related to study treatment [3]: 2 (29) n (%)
Lymphopenia, Grade All, AE suspected related to study treatment [3]: 3 (43) n (%)
Nausea, Grade 3/4, AE suspected related to study treatment [3]: 0 n (%)
Nausea, Grade All, AE suspected related to study treatment [3]: 3 (43) n (%)
Neutropenia, Grade 3/4, AE suspected related to study treatment [3]: 5 (71) n (%)
Neutropenia, Grade All, AE suspected related to study treatment [3]: 6 (86) n (%)
Thrombocytopenia, Grade 3/4, AE suspected related to study treatment [3]: 0 n (%)
Thrombocytopenia, Grade All, AE suspected related to study treatment [3]: 2 (29) n (%)
Vomiting, Grade 3/4, AE suspected related to study treatment [3]: 0 n (%)
Vomiting, Grade All, AE suspected related to study treatment [3]: 2 (29) n (%)
patients with asymptomatic QTcF prolongation (600 mg/day (RDE)): 9%
Anemia, Grade 3/4, AE suspected related to study treatment [4]: 1 (7) n (%)
Anemia, Grade All, AE suspected related to study treatment [4]: 3 (21) n (%)
Appetite decreased, Grade 3/4, AE suspected related to study treatment [4]: 0 n (%)
Appetite decreased, Grade All, AE suspected related to study treatment [4]: 3 (21) n (%)
Blood creatinine increased, Grade 3/4, AE suspected related to study treatment [4]: 0 n (%)
Blood creatinine increased, Grade All, AE suspected related to study treatment [4]: 3 (21) n (%)
Diarrhea, Grade 3/4, AE suspected related to study treatment [4]: 0 n (%)
Diarrhea, Grade All, AE suspected related to study treatment [4]: 4 (29) n (%)
Fatigue, Grade 3/4, AE suspected related to study treatment [4]: 0 n (%)
Fatigue, Grade All, AE suspected related to study treatment [4]: 5 (36) n (%)
Leukopenia, Grade 3/4, AE suspected related to study treatment [4]: 0 n (%)
Leukopenia, Grade All, AE suspected related to study treatment [4]: 6 (43) n (%)
Lymphopenia, Grade 3/4, AE suspected related to study treatment [4]: 1 (7) n (%)
Lymphopenia, Grade All, AE suspected related to study treatment [4]: 6 (43) n (%)
Nausea, Grade 3/4, AE suspected related to study treatment [4]: 1 (7) n (%)
Nausea, Grade All, AE suspected related to study treatment [4]: 8 (57) n (%)
Neutropenia, Grade 3/4, AE suspected related to study treatment [4]: 5 (36) n (%)
Neutropenia, Grade All, AE suspected related to study treatment [4]: 8 (57) n (%)
Thrombocytopenia, Grade 3/4, AE suspected related to study treatment [4]: 3 (21) n (%)
Thrombocytopenia, Grade All, AE suspected related to study treatment [4]: 5 (36) n (%)
Vomiting, Grade 3/4, AE suspected related to study treatment [4]: 0 n (%)
Vomiting, Grade All, AE suspected related to study treatment [4]: 4 (29) n (%)
